From article PMC4303578 (Chemical Science, 2014) come the findings set out here.

In this assay the test system is His6–FzmG. Nature of the assay: O2 consumption, Hansatech O2 electrode. Format: biochemical. The following applies: alpha-KG 1 mM (saturating), Fe(II). The method, boiled down:
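Apparent steady-state kinetics by Clark-type O2 electrode. Phosphonic acid substrate concentration varied; α-KG held at 1 mM (saturating). Enzyme held constant at 3.7 μM for most substrates and 9.25 μM for one. Reactions were started by adding enzyme. Initial O2-consumption rates were measured in triplicate. Km was taken from nonlinear Michaelis–Menten regression.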

What is called Km is the concentration of substrate that gives half-maximal velocity. Regarding `O=P(O)(O)CCO` [2-HEP], the Km (3.7 μM enzyme) came to 210 ± 40 µM.

Take `COC(=O)CP(=O)(O)O` [Me-PnA]: under “3.7 μM enzyme”, the Km stood at 80 ± 20 µM.

Regarding `O=CCP(=O)(O)O` [PnAA], the Km (3.7 μM enzyme) is 800 ± 300 µM. In the case of `O=C(O)CP(=O)(O)O` [PnA], the Km (9.25 μM enzyme) was determined as 8000 ± 1000 µM.
